Here are results for 3 compounds from ChEMBL document CHEMBL1123363, “(5-Amino-1,3-dimethyl-1H-pyrazol-4-yl)(2-fluorophenyl)methanones . A series of novel potential antipsychotic agents” (J Med Chem, 1986).

One test deals with Canis familiaris. Briefly: Emesis test in dogs was determined when administered perorally. Format: functional. The note with it: Canis lupus familiaris, po; read-out: MED. The method in brief: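 Fasted dogs (7–12 kg), normally three per dose, were dosed orally and observed hourly for up to 6 h for emesis and other autonomic or behavioural signs. The minimal effective dose was the lowest dose producing emesis in any animal.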

The target of test [1] is T1, Adrenergic receptor alpha-2 (Rattus norvegicus, UniProt P22086+P19328+P22909).
T1 sequence (P22086 whole entry): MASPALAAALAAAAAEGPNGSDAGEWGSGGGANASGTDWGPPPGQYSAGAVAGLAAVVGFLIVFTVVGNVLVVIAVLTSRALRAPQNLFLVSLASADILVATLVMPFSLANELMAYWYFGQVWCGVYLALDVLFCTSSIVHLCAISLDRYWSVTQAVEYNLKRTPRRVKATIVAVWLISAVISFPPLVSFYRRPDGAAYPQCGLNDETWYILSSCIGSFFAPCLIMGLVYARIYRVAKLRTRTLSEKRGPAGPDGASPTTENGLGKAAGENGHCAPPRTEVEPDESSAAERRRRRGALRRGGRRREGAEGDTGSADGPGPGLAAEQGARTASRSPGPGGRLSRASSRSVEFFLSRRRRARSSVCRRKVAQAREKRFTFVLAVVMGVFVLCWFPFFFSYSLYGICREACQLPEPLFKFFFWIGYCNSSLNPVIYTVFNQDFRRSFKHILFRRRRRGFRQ
T1 sequence (P19328 whole entry): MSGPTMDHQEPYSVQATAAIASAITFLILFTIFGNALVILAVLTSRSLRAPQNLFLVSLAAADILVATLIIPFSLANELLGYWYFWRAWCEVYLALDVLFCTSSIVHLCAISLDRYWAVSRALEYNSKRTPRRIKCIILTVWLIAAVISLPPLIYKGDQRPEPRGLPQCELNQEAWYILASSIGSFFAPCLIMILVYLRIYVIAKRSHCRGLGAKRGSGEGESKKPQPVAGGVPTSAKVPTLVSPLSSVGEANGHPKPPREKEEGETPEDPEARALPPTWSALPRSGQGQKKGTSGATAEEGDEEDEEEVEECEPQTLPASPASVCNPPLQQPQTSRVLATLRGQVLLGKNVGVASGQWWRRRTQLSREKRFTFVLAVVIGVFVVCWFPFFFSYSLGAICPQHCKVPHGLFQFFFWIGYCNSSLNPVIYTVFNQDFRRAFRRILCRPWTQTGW
T1 sequence (P22909 whole entry): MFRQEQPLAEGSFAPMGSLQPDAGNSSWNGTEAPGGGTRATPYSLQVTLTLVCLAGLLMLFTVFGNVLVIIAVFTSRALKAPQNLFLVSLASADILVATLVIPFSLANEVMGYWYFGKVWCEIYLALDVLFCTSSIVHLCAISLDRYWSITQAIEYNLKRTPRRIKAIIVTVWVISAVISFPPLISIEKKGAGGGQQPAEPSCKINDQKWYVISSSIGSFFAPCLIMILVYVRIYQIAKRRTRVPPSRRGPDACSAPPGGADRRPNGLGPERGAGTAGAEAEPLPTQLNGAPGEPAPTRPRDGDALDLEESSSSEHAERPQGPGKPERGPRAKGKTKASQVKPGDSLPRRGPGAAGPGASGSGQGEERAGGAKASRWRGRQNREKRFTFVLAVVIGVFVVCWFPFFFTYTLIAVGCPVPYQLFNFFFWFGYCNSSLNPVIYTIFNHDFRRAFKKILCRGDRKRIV
The experiment in a line: Binding affinity against the alpha-2 adrenergic receptor using [3H]- clonidine. The class given is protein assay. The method in brief:
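α2 sites in rat cerebral cortex membranes (male Long-Evans, 150–250 g) labelled with [3H]clonidine at 0.4 nM final. (-)-Norepinephrine at 10 μM final was the reference. IC50 from four or five concentrations by nonlinear fit.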

In test [2] the target is T2, Adrenergic receptor alpha-1 (Rattus norvegicus, UniProt P15823+P23944+P43140).
T2 sequence (P15823 whole entry): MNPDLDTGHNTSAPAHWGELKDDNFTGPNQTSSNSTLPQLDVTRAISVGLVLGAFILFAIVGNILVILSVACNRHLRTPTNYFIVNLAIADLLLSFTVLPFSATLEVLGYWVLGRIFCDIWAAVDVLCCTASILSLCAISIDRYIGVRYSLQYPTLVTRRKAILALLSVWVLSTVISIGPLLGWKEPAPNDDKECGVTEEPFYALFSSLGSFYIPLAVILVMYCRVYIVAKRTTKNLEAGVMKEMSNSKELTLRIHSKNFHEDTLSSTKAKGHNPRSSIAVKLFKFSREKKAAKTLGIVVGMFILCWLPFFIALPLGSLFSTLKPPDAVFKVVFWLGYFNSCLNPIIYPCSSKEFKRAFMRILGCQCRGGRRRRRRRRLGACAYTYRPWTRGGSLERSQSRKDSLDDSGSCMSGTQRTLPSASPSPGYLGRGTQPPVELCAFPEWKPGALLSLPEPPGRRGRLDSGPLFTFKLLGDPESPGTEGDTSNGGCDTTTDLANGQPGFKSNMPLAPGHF
T2 sequence (P23944 whole entry): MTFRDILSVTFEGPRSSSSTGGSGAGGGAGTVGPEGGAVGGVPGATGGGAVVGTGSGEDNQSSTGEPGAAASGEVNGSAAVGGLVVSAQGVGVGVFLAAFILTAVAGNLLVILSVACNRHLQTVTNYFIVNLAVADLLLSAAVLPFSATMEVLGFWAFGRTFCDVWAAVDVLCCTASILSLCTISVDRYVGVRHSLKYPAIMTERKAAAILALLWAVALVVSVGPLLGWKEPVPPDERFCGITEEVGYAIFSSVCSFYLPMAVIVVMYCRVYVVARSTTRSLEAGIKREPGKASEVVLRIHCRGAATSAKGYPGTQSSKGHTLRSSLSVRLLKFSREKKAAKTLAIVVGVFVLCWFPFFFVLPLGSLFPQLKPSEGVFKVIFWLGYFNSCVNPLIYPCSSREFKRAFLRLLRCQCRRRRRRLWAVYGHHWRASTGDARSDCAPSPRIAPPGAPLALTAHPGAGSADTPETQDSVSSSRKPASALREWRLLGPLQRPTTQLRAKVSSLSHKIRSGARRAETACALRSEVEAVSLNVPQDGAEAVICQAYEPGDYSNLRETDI
T2 sequence (P43140 whole entry): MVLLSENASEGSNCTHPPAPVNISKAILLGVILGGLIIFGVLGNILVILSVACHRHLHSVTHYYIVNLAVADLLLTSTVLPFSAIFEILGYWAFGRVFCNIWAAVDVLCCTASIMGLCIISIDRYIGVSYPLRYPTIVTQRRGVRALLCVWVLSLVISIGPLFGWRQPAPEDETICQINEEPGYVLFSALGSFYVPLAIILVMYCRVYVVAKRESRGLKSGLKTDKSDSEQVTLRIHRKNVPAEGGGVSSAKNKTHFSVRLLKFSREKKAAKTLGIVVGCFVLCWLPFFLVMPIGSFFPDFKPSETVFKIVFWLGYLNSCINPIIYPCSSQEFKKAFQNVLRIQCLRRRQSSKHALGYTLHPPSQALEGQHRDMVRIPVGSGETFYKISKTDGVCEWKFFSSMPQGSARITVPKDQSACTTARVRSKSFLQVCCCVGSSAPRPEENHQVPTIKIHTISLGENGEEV

Where only a bound is given, the exact number is not on record here.

Regarding `CCN(CC)CC(=O)Nc1c(C(=O)c2ccccc2F)c(C)nn1C`, the minimal effective dose in the test on Canis familiaris amounted to 56 mg/kg. Besides, the IC50 in test [1] is greater than 10 µM.

`Cc1nn(C)c(NC(=O)CNCCCN2CCCCC2C)c1C(=O)c1ccccc1F` (centres undefined) gave a concentration for half-maximal inhibition (IC50) in test [2] greater than 10 µM.

`Cc1nn(C)c(N)c1C(=O)c1ccccc1F` registered a 50% inhibitory concentration (IC50) in test [2] greater than 10 µM.
